This is an account of results in ChEMBL document CHEMBL1140543, “Biphenyls as potent vitronectin receptor antagonists. Part 3: Squaric acid amides” (Bioorg Med Chem Lett, 2007).

Series [1] addresses T1, Integrin alpha-V/beta-3 (Homo sapiens, UniProt P05106+P06756). As to the kind of experiment: Binding affinity to integrin alpha-v-beta-3 receptor. Format: protein-complex assay.
Target sequence in this assay (P05106 27-788 limits assumed): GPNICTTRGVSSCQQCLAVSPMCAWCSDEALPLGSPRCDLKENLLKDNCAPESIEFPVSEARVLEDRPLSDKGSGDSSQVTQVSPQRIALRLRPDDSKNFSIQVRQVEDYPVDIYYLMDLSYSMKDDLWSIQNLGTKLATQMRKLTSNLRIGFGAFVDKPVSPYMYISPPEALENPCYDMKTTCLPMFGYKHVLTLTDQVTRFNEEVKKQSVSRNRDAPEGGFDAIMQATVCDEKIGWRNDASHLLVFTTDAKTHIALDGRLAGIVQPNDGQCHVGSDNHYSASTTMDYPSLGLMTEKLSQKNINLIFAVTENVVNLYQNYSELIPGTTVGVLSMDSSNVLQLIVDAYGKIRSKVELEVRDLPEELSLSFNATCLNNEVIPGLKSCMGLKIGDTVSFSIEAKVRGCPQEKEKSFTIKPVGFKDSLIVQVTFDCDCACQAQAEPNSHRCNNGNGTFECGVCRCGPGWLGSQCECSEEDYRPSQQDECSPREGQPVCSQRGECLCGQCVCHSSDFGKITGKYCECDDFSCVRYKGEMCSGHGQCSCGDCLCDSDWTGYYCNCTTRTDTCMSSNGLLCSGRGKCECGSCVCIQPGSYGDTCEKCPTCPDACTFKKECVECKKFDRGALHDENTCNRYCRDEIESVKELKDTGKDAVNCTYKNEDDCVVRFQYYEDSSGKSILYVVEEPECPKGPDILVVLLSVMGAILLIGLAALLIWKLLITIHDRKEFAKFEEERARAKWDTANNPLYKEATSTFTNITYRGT
Target sequence in this assay (P06756 31-889 limits assumed): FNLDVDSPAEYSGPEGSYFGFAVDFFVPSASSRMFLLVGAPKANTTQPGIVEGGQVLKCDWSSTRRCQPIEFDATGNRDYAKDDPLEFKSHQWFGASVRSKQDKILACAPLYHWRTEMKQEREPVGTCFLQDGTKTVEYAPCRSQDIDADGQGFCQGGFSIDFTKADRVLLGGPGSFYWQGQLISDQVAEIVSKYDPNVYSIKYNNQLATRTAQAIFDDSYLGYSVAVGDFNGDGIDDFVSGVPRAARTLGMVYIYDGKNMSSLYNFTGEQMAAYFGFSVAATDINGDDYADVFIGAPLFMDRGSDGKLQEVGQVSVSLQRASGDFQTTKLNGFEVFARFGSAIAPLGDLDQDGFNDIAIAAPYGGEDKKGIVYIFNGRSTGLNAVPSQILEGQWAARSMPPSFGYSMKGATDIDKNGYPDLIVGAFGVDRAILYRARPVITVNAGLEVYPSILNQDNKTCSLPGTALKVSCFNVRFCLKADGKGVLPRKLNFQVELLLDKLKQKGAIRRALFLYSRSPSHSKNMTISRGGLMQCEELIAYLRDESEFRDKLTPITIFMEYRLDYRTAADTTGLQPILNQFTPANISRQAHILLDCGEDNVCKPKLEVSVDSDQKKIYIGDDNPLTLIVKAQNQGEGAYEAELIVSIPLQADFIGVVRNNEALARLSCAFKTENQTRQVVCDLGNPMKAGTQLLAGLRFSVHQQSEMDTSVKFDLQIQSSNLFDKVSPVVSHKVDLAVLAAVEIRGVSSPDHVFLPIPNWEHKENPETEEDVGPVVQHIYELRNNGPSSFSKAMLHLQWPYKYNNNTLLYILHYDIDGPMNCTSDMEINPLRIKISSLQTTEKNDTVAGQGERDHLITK
Target sequence in this assay (P06756 891-1048 limits assumed): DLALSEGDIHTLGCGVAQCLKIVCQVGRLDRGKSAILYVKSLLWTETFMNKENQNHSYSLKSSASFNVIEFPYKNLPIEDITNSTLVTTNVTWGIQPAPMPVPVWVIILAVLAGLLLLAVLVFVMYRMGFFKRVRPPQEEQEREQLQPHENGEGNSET
The target in series [2] is T1, Integrin alpha-V/beta-3. Description: Antagonist activity at human integrin alpha-v-beta-3 receptor expressed in HEK293 cells. It is filed as functional, cell-based. A digest of the protocol: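 HEK 293 cells transfected with human αvβ3 were used. Inhibition of the adhesion of purified human vitronectin to these cells gave the cellular αvβ3 affinity.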
In series [3] the target is Integrin alpha-IIb/beta-3 (Homo sapiens, UniProt P05106+P08514). Description: Binding affinity to GP2b3a receptor. Format: protein-complex assay.
Sequence of Integrin alpha-IIb/beta-3 (P05106 27-788 limits assumed): as the sequence (P05106 27-788 limits assumed) above
Sequence of Integrin alpha-IIb/beta-3 (P08514 32-887 limits assumed): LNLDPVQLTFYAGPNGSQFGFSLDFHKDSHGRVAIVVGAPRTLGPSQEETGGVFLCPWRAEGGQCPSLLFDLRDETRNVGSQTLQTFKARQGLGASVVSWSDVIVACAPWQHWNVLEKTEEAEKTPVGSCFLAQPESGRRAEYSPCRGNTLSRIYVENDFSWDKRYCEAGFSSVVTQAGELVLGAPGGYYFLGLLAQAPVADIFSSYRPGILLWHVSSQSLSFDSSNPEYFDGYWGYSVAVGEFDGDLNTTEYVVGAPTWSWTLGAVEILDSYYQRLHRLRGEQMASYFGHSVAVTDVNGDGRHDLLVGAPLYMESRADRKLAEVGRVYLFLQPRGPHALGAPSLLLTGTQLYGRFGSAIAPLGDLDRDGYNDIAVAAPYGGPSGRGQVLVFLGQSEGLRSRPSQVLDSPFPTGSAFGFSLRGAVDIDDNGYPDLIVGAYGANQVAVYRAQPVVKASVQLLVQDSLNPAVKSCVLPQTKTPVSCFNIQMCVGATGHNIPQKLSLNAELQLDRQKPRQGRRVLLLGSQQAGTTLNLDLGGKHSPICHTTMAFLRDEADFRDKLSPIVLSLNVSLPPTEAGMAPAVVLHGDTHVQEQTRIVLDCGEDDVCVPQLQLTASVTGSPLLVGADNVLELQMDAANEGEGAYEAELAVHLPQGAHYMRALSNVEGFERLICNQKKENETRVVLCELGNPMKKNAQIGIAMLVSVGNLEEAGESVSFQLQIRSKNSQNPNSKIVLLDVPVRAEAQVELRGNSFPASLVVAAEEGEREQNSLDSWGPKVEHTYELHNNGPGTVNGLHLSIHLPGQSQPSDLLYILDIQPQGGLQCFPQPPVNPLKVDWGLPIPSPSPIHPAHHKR
Sequence of Integrin alpha-IIb/beta-3 (P08514 891-1039 limits assumed): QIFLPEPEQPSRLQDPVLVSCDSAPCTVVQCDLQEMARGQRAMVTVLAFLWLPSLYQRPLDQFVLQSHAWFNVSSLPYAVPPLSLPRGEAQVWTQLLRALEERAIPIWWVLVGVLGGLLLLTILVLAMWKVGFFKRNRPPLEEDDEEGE
The next series has as its target Albumin (Homo sapiens, UniProt P02768). Description: Binding affinity to human serum albumin by equilibrium dialysis.
A short description of series [4]: Inhibition of smooth muscle cell migration. Format: functional, Homo sapiens.
Another series concerns Liver microsomes. Description: Clearance in rat liver microsomes. Format: ADME, Microsome.

Sequence of Albumin (P02768 whole entry): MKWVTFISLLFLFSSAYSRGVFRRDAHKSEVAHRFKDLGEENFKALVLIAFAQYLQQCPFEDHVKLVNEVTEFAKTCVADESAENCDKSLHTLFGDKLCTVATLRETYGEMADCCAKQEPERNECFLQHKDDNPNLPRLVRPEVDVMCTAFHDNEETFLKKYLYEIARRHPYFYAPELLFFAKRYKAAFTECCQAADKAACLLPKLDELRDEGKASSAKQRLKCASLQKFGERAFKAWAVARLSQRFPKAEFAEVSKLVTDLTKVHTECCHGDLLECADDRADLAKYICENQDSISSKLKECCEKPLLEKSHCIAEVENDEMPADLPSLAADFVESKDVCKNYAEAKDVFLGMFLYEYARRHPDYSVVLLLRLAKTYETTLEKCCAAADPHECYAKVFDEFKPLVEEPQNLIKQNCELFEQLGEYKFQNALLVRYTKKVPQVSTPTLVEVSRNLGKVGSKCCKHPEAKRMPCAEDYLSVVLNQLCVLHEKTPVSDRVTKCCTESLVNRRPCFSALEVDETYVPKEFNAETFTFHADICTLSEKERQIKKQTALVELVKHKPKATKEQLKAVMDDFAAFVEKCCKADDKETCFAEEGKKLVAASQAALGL

The compound `Cc1cc(C)c(S(=O)(=O)N[C@@H](Cc2ccc(-c3cccc(Nc4c(NCc5ccccn5)c(=O)c4=O)c3)cc2)C(=O)O)c(C)c1` showed a Ki on Integrin alpha-V/beta-3 [1] of 11 nM.
The same measure, in the same setting: with `Cc1cc(C)c(S(=O)(=O)N[C@@H](Cc2ccc(-c3cccc(NC(=O)c4ccncc4)c3)cc2)C(=O)O)c(C)c1` the figure was 700 nM; with `Cc1cc(C)c(S(=O)(=O)N[C@@H](Cc2ccc(-c3cccc(NC(=O)c4cccnc4)c3)cc2)C(=O)O)c(C)c1`, 400 nM.
With `CS(=O)(=O)N[C@@H](Cc1ccc(-c2cccc(Nc3c(NC4CC4)c(=O)c3=O)c2)cc1)C(=O)O`, on Integrin alpha-V/beta-3 [1], affinity was put at a Ki of 10 nM.
The same measure, in the same setting: with `Cc1cc(C)c(S(=O)(=O)N[C@@H](Cc2ccc(-c3cccc(NC4=NCCN4)c3)cc2)C(=O)O)c(C)c1` the figure was 1.3 nM.
As for `Cc1cc(C)c(S(=O)(=O)N[C@@H](Cc2ccc(-c3cccc(NC(=O)c4ccccn4)c3)cc2)C(=O)O)c(C)c1`, the Ki at Integrin alpha-V/beta-3 [1] was > 2000 nM.
Consider `Cc1cc(C)c(S(=O)(=O)N[C@@H](Cc2ccc(-c3cccc(NC(=O)c4ccco4)c3)cc2)C(=O)O)c(C)c1`, for which, at Integrin alpha-V/beta-3 [1], affinity was put at a Ki of 650 nM.
As for `Cc1cc(C)c(S(=O)(=O)N[C@@H](Cc2ccc(-c3cccc(NC(=O)c4ccc[nH]4)c3)cc2)C(=O)O)c(C)c1`, the affinity at Integrin alpha-V/beta-3 [1], expressed as Ki, was 33 nM.
For `Cc1cc(C)c(S(=O)(=O)N[C@@H](Cc2ccc(-c3cccc(NC(=O)NC4CC4)c3)cc2)C(=O)O)c(C)c1`, the Activity at Integrin alpha-V/beta-3 [2] turned out to be 85 nM; in series [4], 390 nM. The affinity in series [3], expressed as Ki, was 128 nM. The compound also registered a Kd on Albumin of 740 nM.
`Cc1cc(C)c(S(=O)(=O)N[C@@H](Cc2ccc(-c3cccc(Nc4n[s+]([O-])nc4NC4CC4)c3)cc2)C(=O)O)c(C)c1` (some centres not stated) yielded an inhibitory constant (Ki) at Integrin alpha-V/beta-3 [1] of 18 nM.
On the same count and under the same terms, with `Cc1cc(C)c(S(=O)(=O)N[C@@H](Cc2ccc(-c3cccc(NC(=O)c4ncc[nH]4)c3)cc2)C(=O)O)c(C)c1` the figure was 1 nM; with `Cc1cc(C)c(S(=O)(=O)N[C@@H](Cc2ccc(-c3cccc(Nc4c(NCc5ccccc5)c(=O)c4=O)c3)cc2)C(=O)O)c(C)c1`, 25 nM.
For `Cc1cc(C)c(S(=O)(=O)N[C@@H](Cc2ccc(-c3cccc(Nc4c(NC5CC5)c(=O)c4=O)c3)cc2)C(=O)O)c(C)c1`, the figures for the Activity (at Integrin alpha-V/beta-3 [2]; in series [4]) were 13 nM and 10 nM, respectively. For the same compound, the Ki stood at 47 nM in series [3] and 0.5 nM on Integrin alpha-V/beta-3 [1]. Also, the affinity on Albumin, expressed as Kd, was 420 nM. Moreover, the CL in the series on Liver microsomes was 65 mL/min/kg.
Take `CC1(C)C2CC[C@]1(S(=O)(=O)N[C@@H](Cc1ccc(-c3cccc(Nc4c(NC5CC5)c(=O)c4=O)c3)cc1)C(=O)O)C(=O)C2`: on Integrin alpha-V/beta-3 [1], the Ki worked out at 0.1 nM.
